Laboratory results taken from PMC2903386 (The Journal of Biological Chemistry, 2010).
One block for each compound: values may come before it. Non-standard residues stand in square brackets, D forms with d. Residues, ends and D or L forms follow the SMILES beside them. *: point of attachment. X1 = CC[N+]1=C(C=CC=CC=C2N(CCCCCC(=O)NCCN3C(=O)CC(*)C3=O)c3ccc(S(=O)(=O)O)cc3C2(C)C)C(C)(C)c2cc(S(=O)(=O)[O-])ccc21; Propanoyl(3-maleimido) = O=C1C=CC(=O)N1CCC(=O)*; Ahx = NCCCCCC(=O)O

Columns and labels:
[1] = Effect of inhibitors on cleavage of RLQLKL ACPP by PyMT tumor cystic fluid; format: biochemical, mouse; conditions: for inhibition of cystic fluid cleavage of RLQLKL ACPP (in words): 5 μM Cy5-labeled RLQLKL ACPP, 2% cystic fluid, 2 h, 5 mM Ca-DTPA, 50 μM TPEN, 18 μM SB3CT, 50 nM GM6001, 0.26 μM prinomastat, 150 nM aprotinin, 100 μM leupeptin, 60 μM α1-antitrypsin, gel
Method in brief: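 Cystic fluid was aspirated by syringe from surgically exposed fluid-filled mammary tumor nodules of PyMT mice. The 5 μm Cy5 peptide was incubated at 37 °C for 2 h in PBS with 1 μm ZnCl2. Inhibitors were used at manufacturer-recommended concentrations, including 10 μm E-64, 1 μm pepstatin A, protease inhibitor mixture III (1:1000) and mixture III plus DTPA. Cleavage was read by Tricine gel electrophoresis and Cy5 fluorescence imaging.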

[2] = Tumor standardized uptake value; format: in vivo; conditions: mouse, iv
PyMT mammary tumors = assay: Fluorescence imaging contrast in PyMT tumor-bearing mice; format: in vivo, mouse; conditions: PyMT mice; for fluorescence contrast in tumors relative to adjacent normal tissue (in words): Cy5-labeled ACPP i.v., 6 h, data not shown
Method in brief: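 PyMT transgenic mice bearing spontaneous mammary tumors were anesthetized with ketamine 80 mg/kg plus midazolam 5 mg/kg (1:1) and weighed. They were injected via the tail vein with Cy5 peptide: free peptide 100 μl of 100 μM (10 nmol) or albumin-reactive peptide 100 μl of 30 μM (3 nmol). Maestro imaging (ex 640 ± 24 nm, em >700 nm) was done at 6 h or 48 h, comparing tumor with adjacent normal tissue.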

Tumor uptake = format: in vivo; conditions: nude, mouse, tumor (MDA-MB-435 M4A4 xenograft), iv, 10 nmol
Method in brief: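 After imaging, mice were euthanized with isoflurane. 30 mg of each tissue was homogenized in 100 μl Tris pH 7.6 with 1% SDS, heated to 85 °C for 10 min, microwaved 10 s and spun at 20,500 × g for 15 min, then imaged. Tissue-specific spiked standards calibrated fluorescence. SUV = tissue peptide molality ÷ injected dose (mol/kg body weight). Values are means ± S.D.; two-tailed t tests.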

trypsin = trypsin (Bos taurus, UniProt P00760); assay: Cleavage by purified trypsin; format: in vitro ADME, bovine; conditions: Cy5-labeled ACPP, gel (supplemental Fig. 4)
trypsin, sequence (P00760 24-246): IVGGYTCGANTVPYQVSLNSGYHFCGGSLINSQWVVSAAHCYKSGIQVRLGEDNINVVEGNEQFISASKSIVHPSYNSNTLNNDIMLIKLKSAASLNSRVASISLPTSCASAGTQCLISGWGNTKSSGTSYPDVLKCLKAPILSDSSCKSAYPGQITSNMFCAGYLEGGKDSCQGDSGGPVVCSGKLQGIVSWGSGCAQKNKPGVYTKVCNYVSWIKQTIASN
Method in brief: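 Commercial active-form purified enzyme at 50 nm was incubated with 5 μm Cy5-labeled peptide in the manufacturer's recommended buffer. Samples were mixed with Tricine sample buffer, boiled 1 min, and resolved on 10–20% Tricine acrylamide gels. Gels were imaged quantitatively at excitation 628 ± 20 nm and emission >700 nm, and the percentage of cleaved versus uncleaved peptide was quantified.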

neutrophil elastase = assay: 50 nM enzyme in the manufacturer's recommended buffer; conditions: up to 4 h
plasmin = assay: 50 nM plasmin; conditions: human recombinant, 37 °C, up to 2 h
[3] = Effect of inhibitors on cleavage of RLQLKL ACPP by tumor extract; format: biochemical, mouse; conditions: 5 μM Cy5-labeled RLQLKL ACPP, tumor extract 2.0 to 0.25%; 60 μM α1-antitrypsin; gel
Method in brief: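 Fresh tumor tissue was gently homogenized in PBS on ice and spun at 14,000 × g for 1 min; the supernatant served as the extract. The 5 μm Cy5 peptide was digested at 37 °C in PBS containing 1 μm ZnCl2, with or without 60 μm α1-antitrypsin. Aliquots were taken from 20 min to 18 h, with the 2-h point reported. Cleavage was quantified by Tricine gel and fluorescence imaging.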

Compound: O=C(O)CN(CCN(CC(=O)O)CC(=O)O)CCN(CC(=O)O)CC(=O)O [DTPA, diethylene triamine pentacetic acid]
- inhibition of cystic fluid cleavage of RLQLKL ACPP (in words) [1]: unaffected

Compound: CNC(=O)[C@H](Cc1c[nH]c2ccccc12)NC(=O)[C@@H](CC(=O)NO)CC(C)C [GM6001]
- inhibition of cystic fluid cleavage of RLQLKL ACPP (in words) [1]: unaffected
- inhibition of cystic fluid cleavage of RLQLKL ACPP at 1 μM (in words) ([1]; GM6001 at 1 μM, data not shown): no inhibition

Compound: CC[N+]1=C(C=CC=CC=C2N(CCCCCC(=O)NCCN3C(=O)CC(SC[C@@H](NC(=O)[C@@H](CCCNC(=N)N)NC(=O)[C@@H](CCCNC(=N)N)NC(=O)[C@@H](CCCNC(=N)N)NC(=O)[C@@H](CCCNC(=N)N)NC(=O)[C@@H](CCCNC(=N)N)NC(=O)[C@@H](CCCNC(=N)N)NC(=O)[C@@H](CCCNC(=N)N)NC(=O)[C@@H](CCCNC(=N)N)NC(=O)[C@@H](CCCNC(=N)N)NC(=O)[C@H](CC(C)C)NC(=O)[C@H](CCCCNC(C)=O)NC(=O)[C@H](CC(C)C)NC(=O)[C@H](CCC(N)=O)NC(=O)[C@H](CC(C)C)NC(=O)[C@H](CCCNC(=N)N)NC(=O)CCCCCNC(=O)[C@@H](CCC(=O)O)NC(=O)[C@@H](CCC(=O)O)NC(=O)[C@@H](CCC(=O)O)NC(=O)[C@@H](CCC(=O)O)NC(=O)[C@@H](CCC(=O)O)NC(=O)[C@@H](CCC(=O)O)NC(=O)[C@@H](CCC(=O)O)NC(=O)[C@@H](CCC(=O)O)NC(=O)[C@@H](CCC(=O)O)NC(=O)CCN4C(=O)C=CC4=O)C(N)=O)C3=O)c3ccc(S(=O)(=O)O)cc3C2(C)C)C(C)(C)c2cc(S(=O)(=O)[O-])ccc21 (stereo partly shown) [Mal-RLQLK(Ac)L ACPP] ({Propanoyl(3-maleimido)}-[dE][dE][dE][dE][dE][dE][dE][dE][dE][Ahx]RLQLK(Ac)L[dR][dR][dR][dR][dR][dR][dR][dR][dR][dC](X1)-NH2)
- SUV at 48 h ([2]; PyMT, 3 nmol): 2.3 ± 0.6 SUV
- Tumor to non-tumor contrast, albumin-reactive peptide (PyMT mammary tumors; fluorescence imaging 48 h postinjection of 3 nmol): 5.1 fold

- SUV [2]: 0.14 ± 0.06 SUV
Compound: CC[N+]1=C(C=CC=CC=C2N(CCCCCC(=O)NCCN3C(=O)CC(SC[C@@H](NC(=O)[C@@H](CCCNC(=N)N)NC(=O)[C@@H](CCCNC(=N)N)NC(=O)[C@@H](CCCNC(=N)N)NC(=O)[C@@H](CCCNC(=N)N)NC(=O)[C@@H](CCCNC(=N)N)NC(=O)[C@@H](CCCNC(=N)N)NC(=O)[C@@H](CCCNC(=N)N)NC(=O)[C@@H](CCCNC(=N)N)NC(=O)[C@@H](CCCNC(=N)N)NC(=O)CNC(=O)[C@@H](C)NC(=O)[C@@H](CC(C)C)NC(=O)CNC(=O)[C@@H](CC(C)C)NC(=O)[C@H]4CCCN4C(=O)CCCCCNC(=O)[C@@H](CCC(=O)O)NC(=O)[C@@H](CCC(=O)O)NC(=O)[C@@H](CCC(=O)O)NC(=O)[C@@H](CCC(=O)O)NC(=O)[C@@H](CCC(=O)O)NC(=O)[C@@H](CCC(=O)O)NC(=O)[C@@H](CCC(=O)O)NC(=O)[C@@H](CCC(=O)O)NC(=O)[C@H](N)CCC(=O)O)C(N)=O)C3=O)c3ccc(S(=O)(=O)O)cc3C2(C)C)C(C)(C)c2cc(S(=O)(=O)[O-])ccc21 (stereo partly drawn) [PLGLAG ACPP D-amino acid control, reference compound] (H-[dE][dE][dE][dE][dE][dE][dE][dE][dE][Ahx][dP][dL]G[dL][dA]G[dR][dR][dR][dR][dR][dR][dR][dR][dR][dC](X1)-NH2)

- SUV [2]: 0.51 ± 0.05 SUV
Compound: CC[N+]1=C(C=CC=CC=C2N(CCCCCC(=O)NCCN3C(=O)CC(SC[C@@H](NC(=O)[C@@H](CCCNC(=N)N)NC(=O)[C@@H](CCCNC(=N)N)NC(=O)[C@@H](CCCNC(=N)N)NC(=O)[C@@H](CCCNC(=N)N)NC(=O)[C@@H](CCCNC(=N)N)NC(=O)[C@@H](CCCNC(=N)N)NC(=O)[C@@H](CCCNC(=N)N)NC(=O)[C@@H](CCCNC(=N)N)NC(=O)[C@@H](CCCNC(=N)N)NC(=O)CNC(=O)[C@H](C)NC(=O)[C@H](CC(C)C)NC(=O)CNC(=O)[C@H](CC(C)C)NC(=O)[C@@H]4CCCN4C(=O)CCCCCNC(=O)[C@@H](CCC(=O)O)NC(=O)[C@@H](CCC(=O)O)NC(=O)[C@@H](CCC(=O)O)NC(=O)[C@@H](CCC(=O)O)NC(=O)[C@@H](CCC(=O)O)NC(=O)[C@@H](CCC(=O)O)NC(=O)[C@@H](CCC(=O)O)NC(=O)[C@@H](CCC(=O)O)NC(=O)[C@H](N)CCC(=O)O)C(N)=O)C3=O)c3ccc(S(=O)(=O)O)cc3C2(C)C)C(C)(C)c2cc(S(=O)(=O)[O-])ccc21 (stereo partly shown) [PLGLAG ACPP, reference compound] (H-[dE][dE][dE][dE][dE][dE][dE][dE][dE][Ahx]PLGLAG[dR][dR][dR][dR][dR][dR][dR][dR][dR][dC](X1)-NH2)

Compound: O=S(=O)(CC1CS1)c1ccc(Oc2ccccc2)cc1 (stereo not shown) [SB3CT]
- inhibition of cystic fluid cleavage of RLQLKL ACPP (in words) [1]: unaffected

Compound: c1ccc(CN(CCN(Cc2ccccn2)Cc2ccccn2)Cc2ccccn2)nc1 [TPEN, N,N,N′,N-tetrakis (2-pyridylmethyl) ethylenediamine]
- inhibition of cystic fluid cleavage of RLQLKL ACPP (in words) [1]: unaffected

Compound: CC(=O)N[C@@H](CC(C)C)C(=O)N[C@@H](CC(C)C)C(=O)N[C@H](C=O)CCCNC(=N)N [leupeptin]
- inhibition of cystic fluid cleavage of RLQLKL ACPP (in words) [1]: partially inhibited

Compound: CC1(C)SCCN(S(=O)(=O)c2ccc(Oc3ccncc3)cc2)[C@H]1C(=O)NO [prinomastat]
- inhibition of cystic fluid cleavage of RLQLKL ACPP (in words) [1]: unaffected

Compound: CC[N+]1=C(C=CC=CC=C2N(CCCCCC(=O)NCCN3C(=O)CC(SC[C@@H](NC(=O)[C@@H](CCCNC(=N)N)NC(=O)[C@@H](CCCNC(=N)N)NC(=O)[C@@H](CCCNC(=N)N)NC(=O)[C@@H](CCCNC(=N)N)NC(=O)[C@@H](CCCNC(=N)N)NC(=O)[C@@H](CCCNC(=N)N)NC(=O)[C@@H](CCCNC(=N)N)NC(=O)[C@@H](CCCNC(=N)N)NC(=O)[C@@H](CCCNC(=N)N)NC(=O)[C@@H](CC(C)C)NC(=O)[C@@H](CCCCN)NC(=O)[C@@H](CC(C)C)NC(=O)[C@@H](CCC(N)=O)NC(=O)[C@@H](CC(C)C)NC(=O)[C@@H](CCCNC(=N)N)NC(=O)CCCCCNC(=O)[C@@H](CCC(=O)O)NC(=O)[C@@H](CCC(=O)O)NC(=O)[C@@H](CCC(=O)O)NC(=O)[C@@H](CCC(=O)O)NC(=O)[C@@H](CCC(=O)O)NC(=O)[C@@H](CCC(=O)O)NC(=O)[C@@H](CCC(=O)O)NC(=O)[C@@H](CCC(=O)O)NC(=O)[C@H](N)CCC(=O)O)C(N)=O)C3=O)c3ccc(S(=O)(=O)O)cc3C2(C)C)C(C)(C)c2cc(S(=O)(=O)[O-])ccc21 (stereo partly shown) [rlqlkl ACPP]
- SUV at 6 h ([2]; PyMT, 10 nmol): 0.13 ± 0.03 SUV

Compound: CC[N+]1=C(C=CC=CC=C2N(CCCCCC(=O)NCCN3C(=O)CC(SC[C@@H](NC(=O)[C@@H](CCCNC(=N)N)NC(=O)[C@@H](CCCNC(=N)N)NC(=O)[C@@H](CCCNC(=N)N)NC(=O)[C@@H](CCCNC(=N)N)NC(=O)[C@@H](CCCNC(=N)N)NC(=O)[C@@H](CCCNC(=N)N)NC(=O)[C@@H](CCCNC(=N)N)NC(=O)[C@@H](CCCNC(=N)N)NC(=O)[C@@H](CCCNC(=N)N)NC(=O)[C@@H](CC(C)C)NC(=O)[C@@H](CCCCN)NC(=O)[C@@H](CC(C)C)NC(=O)[C@@H](CCC(N)=O)NC(=O)[C@@H](CC(C)C)NC(=O)[C@@H](CCCNC(=N)N)NC(=O)CCCCCNC(=O)[C@@H](CCC(=O)O)NC(=O)[C@@H](CCC(=O)O)NC(=O)[C@@H](CCC(=O)O)NC(=O)[C@@H](CCC(=O)O)NC(=O)[C@@H](CCC(=O)O)NC(=O)[C@@H](CCC(=O)O)NC(=O)[C@@H](CCC(=O)O)NC(=O)[C@@H](CCC(=O)O)NC(=O)[C@H](N)CCC(=O)O)C(N)=O)C3=O)c3ccc(S(=O)(=O)O)cc3C2(C)C)C(C)(C)c2cc(S(=O)(=O)[O-])ccc21 (stereo partly shown) [rlqlkl]
- SUV at 6 h (Tumor uptake): 0.34 ± 0.16 SUV

- cleavage by trypsin (in words) (trypsin): efficiently cleaved
Compound: GMMYRS [GMMYRS ACPP]
- fluorescence contrast in tumors relative to adjacent normal tissue (in words) (PyMT mammary tumors): little fluorescence contrast

- fragment found (neutrophil elastase): K(Ac)Lr9c-(Cy5), major
- not cleaved (plasmin): not cleaved by plasmin (2 h)
Compound: H2N-e9-(ahx)-RLQLK(Ac)L-r9-c-(Cy5)-NH2

- cleavage by trypsin (in words) (trypsin): efficiently cleaved
Compound: RTRYED [RTRYED ACPP]
- fluorescence contrast in tumors relative to adjacent normal tissue (in words) (PyMT mammary tumors): little fluorescence contrast

Compound: aprotinin
- inhibition of cystic fluid cleavage of RLQLKL ACPP (in words) [1]: partially inhibited

Compound: α1-antitrypsin: natural inhibitor of elastase [reference compound]
- inhibition of cystic fluid cleavage of RLQLKL ACPP (in words) [1]: inhibited
- inhibition of tumor extract cleavage of RLQLKL ACPP (in words) [3]: significantly inhibited
